Reference: ChEMBL document CHEMBL2062424, “Bioactive sesquiterpenoids from the rhizomes of Acorus calamus” (J Nat Prod, 2012)
Activity calls are given as the source filed them. The calls are words filed in the database; no cut-off is given here.

Columns and labels:
Assay type in all cases: functional, cell-based
[1] = tested on: HCT-8; test: Cytotoxicity against human HCT8 cells by MTT assay
[2] = tested on: Bel-7402; test: Cytotoxicity against human Bel7402 cells by MTT assay
[3] = tested on: BGC-823; test: Cytotoxicity against human BGC823 cells by MTT assay
[4] = tested on: A549; test: Cytotoxicity against human A549 cells by MTT assay
[5] = tested on: A2780; test: Cytotoxicity against human A2780 cells by MTT assay
[6] = tested on: HepG2; test: Hepatoprotective activity against N-acetyl-p-aminophenol-induced toxicity in human HepG2 cells at 10 uM after 48 hrs by MTT assay
How it was run: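 HepG2 cells kept in DMEM with 10% fetal calf serum plus penicillin/streptomycin at 37 °C, 5% CO2, passaged with 0.25% trypsin/0.02% EDTA. After seeding and overnight incubation, 10 μM test sample added together with APAP (8 mM final) for 48 h. MTT (0.5 mg/mL) added for 4 h, formazan dissolved in DMSO, absorbance at 570 nm. Bicyclol 10 μM as positive control; mean ± SD, n = 3.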

Row | SMILES | IC50 [1] [µM] | IC50 [2] [µM] | IC50 [3] [µM] | IC50 [4] [µM] | IC50 [5] [µM] | Activity [6]
1 | CC1=C[C@@H](O)[C@@]2(CC1=O)[C@@H](C(C)C)C(=O)C[C@@H]2C (relative stereo) | > 10 | > 10 | > 10 | > 10 | > 10 | 
2 | CC1=C[C@H](O)[C@]2(CC1=O)[C@H](C)CC(=O)[C@H]2C(C)C [CALAMUSIN E] | > 10 | > 10 | > 10 | > 10 | > 10 | 
3 | C[C@]1(O)CC[C@H](O)[C@@]2(C)CCC(=O)C=C12 [CALAMUSIN I] | > 10 | > 10 | > 10 | > 10 | > 10 | Active
4 | CC1=CCC23OC(C(C)(C)O)(CC12O)C(=O)C=C3C (racemic) | > 10 | > 10 | > 10 | > 10 | > 10 | Active
5 | CC(C)[C@]1(O)C(=O)C[C@H](C)[C@@]12CC[C@](C)(O)C(=O)C2 | > 10 | > 10 | > 10 | > 10 | > 10 | Active
6 | Cc1ccc(C(C)C)c2c1[C@H](O)C[C@@](C)(O)[C@H]2O [CALAMUSIN H] | > 10 | > 10 | > 10 | > 10 | > 10 | 
7 | CC(C)=C1C(=O)C[C@@H](C)[C@@]2(O)CC[C@H](C)C(=O)[C@@H]12 [CALAMUSIN G] | > 10 | > 10 | > 10 | > 10 | > 10 | Active
8 | C[C@@H]1CC[C@]2(O)O[C@]13C=C(C(C)(C)O)C(=O)[C@H]3[C@@H]2C [CALAMUSIN B] | > 10 | > 10 | > 10 | > 10 | > 10 | 
9 | C[C@@H]1C(=O)CC[C@@H](C)[C@]2(O)C=C(C(C)(C)O)C(=O)[C@@H]12 [CALAMUSIN A] | > 10 | > 10 | > 10 | > 10 | > 10 | 
